Molecules are shown by their SMILES.

Assay [1] has as its target T1, Adrenergic receptor alpha-2 (Rattus norvegicus, UniProt P22086+P19328+P22909).
T1 sequence (P22086 whole entry): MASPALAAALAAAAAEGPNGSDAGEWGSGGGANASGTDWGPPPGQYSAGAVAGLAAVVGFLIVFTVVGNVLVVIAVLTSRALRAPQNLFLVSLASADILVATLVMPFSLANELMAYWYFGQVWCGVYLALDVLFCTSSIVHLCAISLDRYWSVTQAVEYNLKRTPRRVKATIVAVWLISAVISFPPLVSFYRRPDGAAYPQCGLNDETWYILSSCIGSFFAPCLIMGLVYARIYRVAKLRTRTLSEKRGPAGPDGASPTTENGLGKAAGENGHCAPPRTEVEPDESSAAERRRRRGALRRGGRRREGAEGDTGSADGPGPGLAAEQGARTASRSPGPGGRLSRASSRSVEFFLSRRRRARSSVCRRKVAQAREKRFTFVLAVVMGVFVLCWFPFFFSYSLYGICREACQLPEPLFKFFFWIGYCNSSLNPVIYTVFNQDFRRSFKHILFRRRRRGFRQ
T1 sequence (P19328 whole entry): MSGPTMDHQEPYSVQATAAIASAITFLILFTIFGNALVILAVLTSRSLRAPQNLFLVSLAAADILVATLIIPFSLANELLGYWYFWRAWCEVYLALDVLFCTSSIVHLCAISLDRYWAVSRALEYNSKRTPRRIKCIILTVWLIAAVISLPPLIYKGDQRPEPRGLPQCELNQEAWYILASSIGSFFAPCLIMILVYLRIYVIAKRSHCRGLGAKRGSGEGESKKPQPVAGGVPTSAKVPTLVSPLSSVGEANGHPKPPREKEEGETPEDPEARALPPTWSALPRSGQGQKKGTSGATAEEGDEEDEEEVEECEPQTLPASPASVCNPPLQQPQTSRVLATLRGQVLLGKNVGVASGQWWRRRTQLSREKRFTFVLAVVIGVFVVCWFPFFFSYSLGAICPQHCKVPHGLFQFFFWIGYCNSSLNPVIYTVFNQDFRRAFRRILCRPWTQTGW
T1 sequence (P22909 whole entry): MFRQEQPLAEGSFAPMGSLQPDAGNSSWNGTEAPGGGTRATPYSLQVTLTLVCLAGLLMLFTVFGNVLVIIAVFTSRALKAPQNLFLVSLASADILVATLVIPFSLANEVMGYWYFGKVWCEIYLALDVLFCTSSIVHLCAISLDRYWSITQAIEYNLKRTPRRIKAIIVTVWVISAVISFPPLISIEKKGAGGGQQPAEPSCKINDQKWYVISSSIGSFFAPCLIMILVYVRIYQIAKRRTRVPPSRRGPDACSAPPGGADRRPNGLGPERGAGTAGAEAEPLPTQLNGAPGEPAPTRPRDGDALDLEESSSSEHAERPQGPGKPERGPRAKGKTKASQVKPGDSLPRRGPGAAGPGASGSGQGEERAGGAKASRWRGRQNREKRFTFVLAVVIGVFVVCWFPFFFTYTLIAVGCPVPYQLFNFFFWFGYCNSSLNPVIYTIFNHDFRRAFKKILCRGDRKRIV
Briefly: Binding affinity towards alpha-2 adrenergic receptor using [3H]rauwolscine as radioligand in competitive binding assay. In kind it is protein assay. The essentials:
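Frozen rat cortex membranes in Tris pH 7.4 buffer with NaCl, KCl, MgCl2, CaCl2 and ascorbate. [3H]rauwolscine at 325 pM final; nonspecific binding with 10 μM yohimbine. Incubated 45 min at 37 °C, then filtered. Ki derived from IC50 by Cheng-Prusoff.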

Assay [2] addresses T2, Adrenergic receptor alpha-1 (Rattus norvegicus, UniProt P15823+P23944+P43140).
T2 sequence (P15823 whole entry): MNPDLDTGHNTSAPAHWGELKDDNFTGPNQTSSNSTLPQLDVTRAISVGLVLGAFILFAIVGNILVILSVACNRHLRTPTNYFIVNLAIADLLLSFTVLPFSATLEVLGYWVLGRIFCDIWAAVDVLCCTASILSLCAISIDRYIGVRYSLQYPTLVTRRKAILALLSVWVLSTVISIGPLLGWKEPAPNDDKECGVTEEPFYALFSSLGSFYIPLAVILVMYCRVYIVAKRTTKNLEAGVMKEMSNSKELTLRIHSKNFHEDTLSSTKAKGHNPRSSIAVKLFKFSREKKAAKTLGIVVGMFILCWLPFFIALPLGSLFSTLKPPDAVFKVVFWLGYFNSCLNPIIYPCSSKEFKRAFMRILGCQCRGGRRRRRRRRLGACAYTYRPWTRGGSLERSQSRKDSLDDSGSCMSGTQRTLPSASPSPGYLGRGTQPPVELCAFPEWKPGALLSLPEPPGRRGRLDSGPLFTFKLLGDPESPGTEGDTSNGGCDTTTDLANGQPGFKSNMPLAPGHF
T2 sequence (P23944 whole entry): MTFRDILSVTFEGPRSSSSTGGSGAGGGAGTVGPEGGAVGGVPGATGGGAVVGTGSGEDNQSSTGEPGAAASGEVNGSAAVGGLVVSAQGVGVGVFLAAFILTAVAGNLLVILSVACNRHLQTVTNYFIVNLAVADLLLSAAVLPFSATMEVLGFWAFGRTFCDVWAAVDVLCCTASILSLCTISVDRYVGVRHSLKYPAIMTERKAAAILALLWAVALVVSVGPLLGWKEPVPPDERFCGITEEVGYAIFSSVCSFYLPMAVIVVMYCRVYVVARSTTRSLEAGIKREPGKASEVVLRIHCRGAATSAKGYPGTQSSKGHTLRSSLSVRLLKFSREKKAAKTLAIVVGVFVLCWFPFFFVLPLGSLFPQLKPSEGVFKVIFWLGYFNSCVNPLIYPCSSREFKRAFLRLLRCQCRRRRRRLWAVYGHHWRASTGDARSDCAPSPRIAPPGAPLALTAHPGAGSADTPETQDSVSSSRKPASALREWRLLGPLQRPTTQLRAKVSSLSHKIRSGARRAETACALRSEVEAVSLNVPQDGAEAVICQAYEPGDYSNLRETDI
T2 sequence (P43140 whole entry): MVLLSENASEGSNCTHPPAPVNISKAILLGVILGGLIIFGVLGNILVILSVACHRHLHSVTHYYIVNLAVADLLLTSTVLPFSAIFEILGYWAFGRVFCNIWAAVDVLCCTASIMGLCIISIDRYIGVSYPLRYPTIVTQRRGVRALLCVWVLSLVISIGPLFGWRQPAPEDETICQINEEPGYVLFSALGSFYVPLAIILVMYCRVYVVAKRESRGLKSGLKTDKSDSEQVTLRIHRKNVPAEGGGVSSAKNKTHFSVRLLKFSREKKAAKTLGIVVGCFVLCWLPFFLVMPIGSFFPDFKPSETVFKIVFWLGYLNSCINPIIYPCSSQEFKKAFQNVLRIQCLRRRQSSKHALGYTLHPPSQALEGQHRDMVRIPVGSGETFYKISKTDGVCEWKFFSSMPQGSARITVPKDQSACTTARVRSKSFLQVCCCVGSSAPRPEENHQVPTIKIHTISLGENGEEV
Briefly: Binding affinity towards alpha-1 adrenergic receptor using [3H]prazosin as radioligand in competitive binding assay. The format is protein assay. The essentials: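 Frozen rat cortex membranes (300g then 48000g spins) in Tris pH 7.4 buffer with salts and ascorbate. [3H]prazosin at 1.0 nM final; nonspecific binding with 10 μM phentolamine. Incubated 45 min at 37 °C, then filtered. Ki via Cheng-Prusoff.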

With `NC[C@@H]1OC(c2ccccc2)Cc2c1ccc(O)c2O` (some centres not stated), the values for the Ki in assay [1] and in assay [2] were 0.122 µM and 10.8 µM, respectively.

`CC(C)(C)C1Cc2c(ccc(O)c2O)[C@H](CN)O1` (some centres not stated): the results for the Ki in assay [1] and in assay [2] were 0.45 µM and greater than 10 µM, respectively.

Regarding `C=CCNC[C@@H]1OC(C2CCCCC2)Cc2c1ccc(O)c2O` (some centres not stated), the values for the Ki in assay [1] and in assay [2] were 2.2 µM and greater than 10 µM, respectively.

In the case of `NC[C@@H]1OC(C2CCCCC2)Cc2c1ccc(O)c2O` (some centres not stated), the Ki in assay [1] is 0.271 µM; in assay [2], greater than 10 µM.

Turning to `NC[C@H]1O[C@@H](c2ccccc2)Cc2c1ccc(O)c2O`, the results for the Ki in assay [1] and in assay [2] were 2.5 µM and 6.06 µM, respectively.

For `NC[C@@H]1O[C@H](c2ccccc2)Cc2c1ccc(O)c2O`, the Ki in assay [1] is 0.04 µM; in assay [2], greater than 10 µM.

For orientation: Ki means the equilibrium dissociation constant of an inhibitor or competing ligand from its target. A lower Ki goes with higher affinity.

(Values after ChEMBL document CHEMBL1125832, “Synthesis and dopaminergic activity of 3-substituted 1-(aminomethyl)-3,4-dihydro-5,6-dihydroxy-1H-2-benzopyrans: characterization of an auxiliary binding region in the D1 receptor” (J Med Chem, 1991).)
